Assay outcomes as filed in PubChem.
TbMetRS inhib: T. brucei MetRS inhibitors, primary screen, biochemical, luminescence. hit rate 0.4% among 360,000. methionyl-tRNA synthetase (Trypanosoma brucei brucei). inhibition, % at 11.9 µM. purified T. brucei MetRS, ATP depletion, Kinase-Glo luminescence. AID 624268, 2012;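 active = inhibition above a per-plate cutoff of the control wells' mean inhibition plus 3 SD, cut at about 5.5% in these data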;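 note: 0% = DMSO wells median and 100% = median of wells with control inhibitor compound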
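assay system = parasite MetRS enzyme | timing = 15 min preincubation, 2 h reaction, all 25 °C | evaluation = percent inhibition relative to median high and low control wells | medium = HEPES buffer containing pyrophosphatase, BSA, spermine, DTT | compound = single dose, 11.9 µM final nominal, 0.9% final DMSO | detection = Kinase-Glo luminescence, ATP depletion format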
CDK5 inh: inhibitors of human CDK5/p35 kinase, primary screen, biochemical, single concentration | Cyclin-dependent kinase 5 (Homo sapiens) + Cyclin-dependent kinase 5 activator 1 (Homo … | Recombinant CDK5/p35, ADP-Glo luminescence, 60 min | inhibition, % at 10 µM | hit rate 0.01% among 330,000 | AID 488839, 2010;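 active = highest replicate inhibition of at least 50% and at least 75% of replicates reaching 50%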;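 note: plate controls were DMSO neutral control for no effect and GW8510 at 10 µM for full effect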
Target sequence (Q00535 whole entry, looked up): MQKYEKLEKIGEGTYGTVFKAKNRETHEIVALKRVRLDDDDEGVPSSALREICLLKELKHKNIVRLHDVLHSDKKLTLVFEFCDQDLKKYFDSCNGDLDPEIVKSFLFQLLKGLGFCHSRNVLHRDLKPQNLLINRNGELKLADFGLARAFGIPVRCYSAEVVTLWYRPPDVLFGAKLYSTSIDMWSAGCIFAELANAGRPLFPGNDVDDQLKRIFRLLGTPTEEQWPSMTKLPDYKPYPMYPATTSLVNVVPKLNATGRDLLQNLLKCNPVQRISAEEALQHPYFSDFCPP
Target sequence (Q15078 whole entry, looked up): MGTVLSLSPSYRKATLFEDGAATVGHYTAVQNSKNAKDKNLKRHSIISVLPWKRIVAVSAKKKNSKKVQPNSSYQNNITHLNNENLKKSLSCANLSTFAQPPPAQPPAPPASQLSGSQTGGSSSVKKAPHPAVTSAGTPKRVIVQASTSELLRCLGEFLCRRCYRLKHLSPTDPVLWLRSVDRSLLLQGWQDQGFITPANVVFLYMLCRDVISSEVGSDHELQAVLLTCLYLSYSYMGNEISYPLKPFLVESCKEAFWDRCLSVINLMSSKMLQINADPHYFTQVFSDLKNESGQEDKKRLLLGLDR
Dyrk1A ADPGlo: rat Dyrk1A kinase inhibitors, primary screen, biochemical, single point, plate reader; Dual specificity tyrosine-phosphorylation-regulated kinase 1A (Rattus norvegicus), Q63470; ADP-Glo luminescence, NFATc1 peptide; inhibition, % at 12.5 µM; hit rate 0.43% among 310,000; in the data active = inhibition above about 50%;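 note: plate controls were vehicle with enzyme for no effect and no enzyme for full effect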
PvdQ acylase: P. aeruginosa PvdQ acylase inhibitors, primary screen, biochemical, fluorescence, plate reader and imaging, single point; PvdQ acylase [Pseudomonas aeruginosa LESB58]; purified PvdQ acylase; inhibition, % at 10 µM; hit rate 0.063% among 340,000; AID 488965, 2010; in the data active = inhibition above about 30%, passing the limit was not always enough;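 note: 0% = vehicle neutral wells and 100% = reference inhibitor wells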
CAL PDZ FP-1: untagged CAL PDZ binding inhibitors, primary screen, biochemical, fluorescence polarization, HTS; inhibition, % at 24.9 µM; Golgi-associated PDZ and coiled-coil motif-containing protein (Homo sapiens), Q9HD26; hit rate 0.92% among 300,000; purified CAL PDZ, TMR-peptide fluorescence polarization, 1 h; AID 602252, 2012;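 active = mean inhibition of at least 30% with at least half of replicates also reaching 30%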;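 note: 0% = DMSO neutral control and 100% = excess unlabeled competitor peptide PRC23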
CAL PDZ FP-2: CAL PDZ peptide-binding inhibitors, primary screen, biochemical, fluorescence polarization, Cer-tagged CAL PDZ, HTS. Golgi-associated PDZ and coiled-coil motif-containing protein (Homo sapiens), Q9HD26. purified CAL PDZ, TMR-peptide fluorescence polarization, 1 h. inhibition, % at 20 µM. hit rate 0.02% among 330,000. AID 504414, 2011;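 active = highest replicate inhibition of at least 40%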;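 note: plate controls were DMSO neutral control wells for no effect and unlabeled competitor peptide control wells for full effect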
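Control set: unlabelled peptide and DMSO controls / Material: purified CerCALP PDZ construct / Timing: 1 h incubation at room temperature before polarization reading / Doses: 20 µM, one dose / Detection: fluorescence polarization (mP)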
TbMetRS confirm: T. brucei MetRS inhibitors, confirmation, biochemical, luminescence | hit rate 93% among 1,400 | AID 624412, 2012 | shares compounds with TbMetRS inhib | inhibition, % at 11.9 µM | T. brucei MetRS enzyme, luminescence (ATP depletion); in the data active = inhibition above about 7%
Jurkat cytotox: Jurkat T cell cytotoxicity, cytotoxicity control for T. brucei MetRS inhibitor project, luminescence, high throughput; shares compounds with TbMetRS inhib; Jurkat cells viability, ATP luminescence; inhibition, % at 8.3 µM; hit rate 12% among 1,400; in the data active = inhibition above about 15%;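 note: 0% = vehicle and 100% = reference inhibitor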
Tb MetRS inh FP: T. brucei MetRS inhibitors, orthogonal assay for T. brucei MetRS inhibitor project, biochemical, fluorescence polarization. purified T. brucei MetRS. shares compounds with TbMetRS inhib. hit rate 44% among 1,400. inhibition, % at 11.9 µM; in the data active = inhibition above about 17%;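 note: 0% = vehicle wells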
* = called active by the depositor; . = not tested or not shown. This is a sample that favours compounds with a hit; in the whole collection about 1.4% have one here.

SMILES | TbMetRS inhib | CDK5 inh | Dyrk1A ADPGlo | PvdQ acylase | CAL PDZ FP-1 | CAL PDZ FP-2 | TbMetRS confirm | Jurkat cytotox | Tb MetRS inh FP
O=C(NCc1cccc(C(F)(F)F)c1)c1cccc(S(=O)(=O)NCc2ccccc2)c1 | 23* | -3 | -2 | -26 | -6 | -2 | 22* | 6 | 8
COc1ccc(C2CCc3cc4c(cc3C2=NOC(C)=O)OCO4)cc1OC (stereo unspecified) | 0 | . | . | . | . | . | . | . | .
CCN1C(=O)C(CC(=O)Nc2ccc(OC)cc2)N(CCc2ccc(F)cc2)C1=S (stereo unspecified) | 39* | 0 | 5 | 0 | 3 | -1 | 46* | 9 | 33*
Nc1ncnc2nc(SCC(=O)Nc3cccc(C(F)(F)F)c3)[nH]c12 | 33* | 3 | 8 | -16 | -8 | -3 | 57* | -3 | 28*
O=C(NCC(O)c1nc2ccccc2[nH]1)c1cc2ccccc2[nH]1 (stereo unspecified) | 51* | . | . | . | . | . | 68* | 0 | 40*
CN(CC(=O)Nc1cccc(F)c1)C(=O)c1ccc2c(c1)NC(=O)CS2 | 4 | 1 | . | -13 | 0 | 0 | . | . | .
Cc1cc(C)cc(C(O)c2ncc(-c3ccc4ccccc4c3)[nH]2)c1 (stereo unspecified) | 7.5* | . | . | . | . | . | 30* | 7 | 17*
CCCCn1nnnc1C(c1cccc2ccccc12)N1CCN(C/C=C/c2ccccc2)CC1 (stereo unspecified) | 0 | . | . | . | . | . | . | . | .
Cn1c(CN2CCCC(C(=O)c3ccc4c(c3)OCO4)C2)nc2ccccc21 (stereo unspecified) | 6.4* | 1 | 2 | -6 | 1 | -1 | 12* | -1 | 1
O=C(O)CCCCCn1c(O)c(C=C2N=c3ccccc3=N2)sc1=S | 8.8* | 0 | 3 | 19 | 1 | -1 | 25* | -4 | 12
CC1(C(=O)NS(=O)(=O)C2CC2)CCCN(C(=O)c2cccnc2Oc2ccccc2)C1 (stereo unspecified) | 0 | . | . | . | . | . | . | . | .
O=c1cc(CSc2ccc(Cl)cc2)[nH]c2[nH]n(-c3ccccc3)c(=O)c12 | 8.5* | -10 | -8 | -7 | 0 | -3 | 26* | 17* | 7
OC(c1cc(Cl)cc(Cl)c1)c1ncc(-c2cccc(F)c2)[nH]1 (stereo unspecified) | 42* | . | . | . | . | . | 77* | -1 | 55*
OCC1(CCc2ccccc2)CCN(C/C=C/c2ccccc2)CC1 | 0 | -1 | 8 | -20 | 5 | -1 | . | . | .
COCCNc1nc(Nc2ccc(Cl)cc2F)c2sccc2n1 | 0 | . | . | . | . | . | . | . | .
Cc1ccccc1NC(=O)N(CCc1nc2ccccc2[nH]1)Cc1ccccc1 | 7.0* | -4 | 2 | 4 | -2 | 0 | 14* | 14 | 4
Cc1ccc(C(=O)Nc2ccc3ccccc3n2)cc1 | -1 | 1 | 21 | 1 | -2 | -2 | . | . | .
O=C(NCc1cc(Cl)cc(Cl)c1)c1csc(COCCO)n1 | 43* | . | . | . | . | . | 66* | 6 | 44*
O=C1C=C(c2ccccc2Oc2ccccc2)C[C@@H](c2ccc(F)cc2)C1 | -1 | . | . | . | . | . | . | . | .
Cc1ccccc1Oc1cc(NC(=O)Cn2cnc([N+](=O)[O-])c2)cc([N+](=O)[O-])c1 | 9.6* | -1 | 1 | 2 | . | -1 | 24* | 12 | 17*
O=C(NNC(=O)c1cccnc1)Nc1ccc(Cl)c(Cl)c1 | 0 | -1 | -1 | -5 | -2 | -5 | . | . | .
CCO[C@@H]1OC(C(=O)NCc2nc3ccccc3[nH]2)=C[C@H](c2csc3ccccc23)[C@H]1CCCO | 86* | 1 | 3 | 6 | 3 | 0 | 93* | 3 | 97*
CC(NC(=O)C1CCN(Cc2ccc(Oc3ccccc3)cc2)CC1)c1cccc2ccccc12 (stereo unspecified) | 0 | . | . | . | . | . | . | . | .
O=C(CSc1nnc(-c2ccccc2F)n1C1CCCCC1)N1CCCC1 | -1 | -1 | 0 | -2 | 6 | -2 | . | . | .
COc1ccc(-c2cc(-c3nnc(-c4ccncc4)o3)c3ccccc3n2)cc1 | 0 | -1 | -6 | -17 | -2 | -3 | . | . | .
SMILES | TbMetRS inhib | CDK5 inh | Dyrk1A ADPGlo | PvdQ acylase | CAL PDZ FP-1 | CAL PDZ FP-2 | TbMetRS confirm | Jurkat cytotox | Tb MetRS inh FP
O=C(O)CSc1nnc(-c2cccc(S(=O)(=O)N3CCCCC3)c2)o1 | 0 | 0 | -6 | 5 | . | 0 | . | . | .
O=C(NCc1nc2ccccc2[nH]1)C1=C[C@@H](c2ccc(C(F)(F)F)cc2)C[C@@H](OCCCCO)O1 | 32* | -3 | 0 | -19 | -3 | 0 | 68* | 9 | 35*
Cc1ccc(NS(=O)(=O)c2c(C)[nH]c(C)c2C(=O)N2CCCCC2)c(Br)c1 | 24* | 1 | -4 | -11 | -3 | -2 | 39* | 2 | 15
Fc1cccc(CSc2nc3ncccc3[nH]2)c1 | 0 | 0 | 7 | 1 | 5 | -1 | . | . | .
OC(c1cc(F)cc(Cl)c1)c1ncc(-c2ccccc2C(F)(F)F)[nH]1 (stereo unspecified) | 26* | . | . | . | . | . | 48* | 81* | 23*
COc1ccc(OC)c(-n2c(SCC(=O)NCc3ccco3)nnc2-c2c[nH]c3ccccc23)c1 | 9.5* | -1 | -2 | -17 | -3 | -1 | 21* | 5 | 12
CC(C)(O)C#Cc1ccc(N2C(c3ccsc3)=Cc3ccc(F)cc3C2c2c[nH]c3ccccc23)cc1 (stereo unspecified) | 0 | . | . | . | . | . | . | . | .
Cc1cccc(OCCSCc2nc3ccccc3[nH]2)c1 | 8.7* | -2 | 12 | 11 | -1 | -1 | 20* | -2 | 6
CC(O)CNc1nc2ccccc2n1-c1ncnc2sc3c(c12)CCC3 (stereo unspecified) | 9.3* | 2 | 45 | -18 | -7 | -3 | 16* | 4 | 6
C[C@H](O)[C@@H]1CN2CCc3c([nH]c4ccccc34)[C@@H]2C[C@@H]1N(C)Cc1cc(Cl)cc(Cl)c1 | 34* | . | . | . | . | . | 71* | 0 | 37*
